# Activity calls are given as the source filed them. No cut-off for these calls is given here.
# Legend:
# Plasmodium falciparum [1] = test: Induction of apoptosis in chloroquine-sensitive Plasmodium falciparum 3D7 trophozoites assessed as chromatin fragmentation at 10 uM at 18 hrs by Hoechst 33342 staining; type: functional, organism-based
# Method in brief: (§1)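 3D7 trophozoite cultures were treated 18 or 24 h, and ring cultures 24, 42 or 48 h. Parasites were stained with Hoechst 33342 for 10 min at room temperature, washed with PBS, and smeared. Condensed or fragmented chromatin (blue, 460 nm) was viewed by fluorescence microscopy.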
# Plasmodium falciparum [2] = test: Induction of apoptosis in ring stage chloroquine-sensitive Plasmodium falciparum 3D7 assessed as chromatin fragmentation at 10 uM at 18 hrs by Hoechst 33342 staining; type: functional, organism-based
# Plasmodium falciparum [3] = test: Reduction in parasitemia of ring stage chloroquine-sensitive Plasmodium falciparum 3D7 at 10 uM after 48 hrs by Giemsa staining; type: functional, organism-based
# Plasmodium falciparum [4] = test: Antimalarial activity against ring stage chloroquine-resistant Plasmodium falciparum Dd2 infected in human O positive erythrocytes after 48 hrs by SYBR green 1 fluorescence assay; type: functional, organism-based; details: Dd2, 48 h
# Method in brief: (§2)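 Ring-stage cultures were sorbitol-synchronized in O+ human erythrocytes in RPMI 1640 with 0.5% Albumax, hypoxanthine and gentamicin, then plated at 2% hematocrit and 1% parasitemia. Drugs were tested at 0–100 μM (final DMSO 0.4%) in triplicate for 48 h at 37 °C under 5% O2/5% CO2/90% N2. Read-out was SYBR Green I (ex 497/em 520 nm). IC50 was read visually as 50% growth inhibition, with chloroquine as control.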
# Plasmodium falciparum [5] = test: Induction of apoptosis in ring stage chloroquine-sensitive Plasmodium falciparum 3D7 assessed as disruption of mitochondrial membrane potential at 10 uM by JC-1 staining; type: functional, organism-based
# Method in brief: (§3)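 3D7 ring cultures were treated 24, 42 or 48 h, and trophozoite cultures 18 or 24 h. Parasites were stained with JC-1 for 20 min at 37 °C and viewed as wet mounts by fluorescence microscopy. Red-orange aggregate signal (590 nm) indicates intact ΔΨm; green monomer signal (525 nm) indicates dissipation.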
# Plasmodium falciparum [6] = test: Induction of internucleosomal fragmentation in chloroquine-sensitive Plasmodium falciparum 3D7 trophozoites at 10 uM at 24 hrs by Hoechst 33342 staining; type: functional, organism-based; method in brief: as §1
# Plasmodium falciparum [7] = test: Growth inhibition of ring stage chloroquine-sensitive Plasmodium falciparum 3D7 at 10 uM treated for 48 hrs following washout incubated for 48 hrs in drug free medium by Giemsa staining; type: functional, organism-based
# Method in brief: (§4)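 Highly synchronized 3D7 cultures were exposed by stage: rings 48 h, trophozoites 24 h, schizonts 8 h. After a media wash, cultures grew 48 h in drug-free complete RPMI, in triplicate. Giemsa smears were read by counting 3000 cells per stage; pycnotic parasites were scored nonviable. Inhibition is percent of drug-free control.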
# Plasmodium falciparum [8] = test: Induction of apoptosis in ring stage chloroquine-sensitive Plasmodium falciparum 3D7 assessed as chromatin condensation at 10 uM at 18 hrs by Hoechst 33342 staining; type: functional, organism-based
# Plasmodium falciparum [9] = test: Induction of apoptosis in ring stage chloroquine-sensitive Plasmodium falciparum 3D7 assessed as nuclear condensation at 10 uM at 24 hrs by Giemsa staining
# [10] = Resistance index, ratio of IC50 for ring stage chloroquine-resistant Plasmodium falciparum INDO to IC50 for ring stage chloroquine-sensitive Plasmodium falciparum 3D7; type: functional
# Plasmodium falciparum [11] = test: Induction of apoptosis in chloroquine-sensitive Plasmodium falciparum 3D7 trophozoites assessed as chromatin condensation at 10 uM at 18 hrs by Hoechst 33342 staining; type: functional, organism-based; method in brief: as §1
# Plasmodium falciparum [12] = test: Growth inhibition of ring stage chloroquine-sensitive Plasmodium falciparum 3D7 at 10 uM treated for 48 hrs following washout incubated for 48 hrs in drug free medium by SYBR green 1-based fluorescence assay; type: functional, organism-based
# Method in brief: (§5)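 Stage-specific exposure of synchronized 3D7: rings 48 h, trophozoites 24 h, schizonts 8 h. Drug was removed by media wash and cultures grew 48 h drug-free, in a separate triplicate set. Growth was read by SYBR Green I fluorescence and expressed as percent inhibition relative to drug-free control.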
# Plasmodium falciparum [13] = test: Induction of apoptosis in chloroquine-sensitive Plasmodium falciparum 3D7 trophozoites assessed as nuclear condensation at 10 uM at 18 hrs by Giemsa staining; type: functional, organism-based
# Plasmodium falciparum [14] = test: Growth inhibition of chloroquine-sensitive Plasmodium falciparum 3D7 trophozoites at 10 uM treated for 24 hrs followed by washout measured after 48 hrs by Giemsa staining; type: functional, organism-based; method in brief: as §4
# Plasmodium falciparum [15] = test: Reduction in parasitemia of chloroquine-sensitive Plasmodium falciparum 3D7 trophozoites at 10 uM after 48 hrs by Giemsa staining; type: functional, organism-based
# [16] = Therapeutic index, ratio of IC50 for […] cells to IC50 for ring stage chloroquine-sensitive Plasmodium falciparum 3D7; type: cell-based; details: mouse, read-out: Ratio IC50
# Method in brief: (§6)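 HeLa or L929 fibroblasts were seeded at 10^4 cells per well in RPMI with 10% FBS, left overnight, then exposed 24 h at 37 °C, 5% CO2. MTT was added for 3 h; formazan was dissolved in DMSO and read at 570 nm. IC50 came from dose–response curves. Index = IC50(mammalian)/IC50(Pf 3D7, SYBR Green assay).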
# Plasmodium falciparum [17] = test: Antimalarial activity against chloroquine-sensitive Plasmodium falciparum 3D7 assessed as inhibition of schizonts growth at 10 uM treated for 8 hrs followed by washout measured after 48 hrs by Giemsa staining; type: functional, organism-based
# Method in brief: (§7)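 Highly synchronized 3D7 schizonts were exposed to drug for 8 h under normal culture conditions, alongside untreated controls. After a media wash, cultures were incubated for 48 h with or without drug. Giemsa-stained thin smears were examined microscopically for parasitemia and stage, and compared with control.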
# [18] = Therapeutic index, ratio of IC50 for human HeLa cells to IC50 for ring stage chloroquine-sensitive Plasmodium falciparum 3D7; type: cell-based; details: read-out: Ratio IC50; method in brief: as §6
# Plasmodium falciparum [19] = test: Growth inhibition of chloroquine-sensitive Plasmodium falciparum 3D7 schizonts at 10 uM treated for 8 hrs following washout incubated for 48 hrs in drug free medium by Giemsa staining; type: functional, organism-based; method in brief: as §4
# Plasmodium falciparum [20] = test: Induction of apoptosis in chloroquine-sensitive Plasmodium falciparum 3D7 trophozoites assessed as disruption of mitochondrial membrane potential at 10 uM by JC-1 staining; type: functional, organism-based; method in brief: as §3
# Plasmodium falciparum [21] = test: Induction of internucleosomal fragmentation in ring stage chloroquine-sensitive Plasmodium falciparum 3D7 at 10 uM at 24 hrs by Hoechst 33342 staining; type: functional, organism-based; method in brief: as §1
# Plasmodium falciparum [22] = test: Antimalarial activity against chloroquine-sensitive Plasmodium falciparum 3D7 assessed as merozoites egress at 10 uM treated for 8 hrs followed by washout measured after 48 hrs by Giemsa staining; type: functional, organism-based; method in brief: as §7
# Plasmodium falciparum [23] = test: Growth inhibition of ring stage chloroquine-sensitive Plasmodium falciparum 3D7 at 10 uM treated for 24 hrs followed by washout measured after 72 hrs by Giemsa staining; type: functional, organism-based
# Method in brief: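 Synchronized 3D7 ring cultures were exposed for 18, 24 or 48 h, then washed free of drug. Cultures were kept under normal conditions to 96 h total. Giemsa-stained thin smears were read by counting 3000 cells; inhibition is relative to the matching drug-free control.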
# [24] = Resistance index, ratio of IC50 for ring stage chloroquine-resistant Plasmodium falciparum Dd2 to IC50 for ring stage chloroquine-sensitive Plasmodium falciparum 3D7; type: functional
# Plasmodium falciparum [25] = test: Growth inhibition of chloroquine-sensitive Plasmodium falciparum 3D7 schizonts at 10 uM treated for 8 hrs following washout incubated for 48 hrs in drug free medium by SYBR green 1-based fluorescence assay; type: functional, organism-based; method in brief: as §5
# [26] = Inhibition of Plasmodium falciparum falcipain-2 using benzyloxycarbonyl-Phe-Arg-7-amino-4-methyl coumarin hydrochloride as substrate preincubated for 10 mins prior substrate addition by fluorimetric assay
# Method in brief: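 Recombinant falcipain-2 (2 μg) was preincubated 10 min at room temperature with or without compound, in triplicate. Buffer was 100 mM sodium acetate pH 5.5 with 10 mM DTT and 1% final DMSO. Z-Phe-Arg-AMC was then added at 10 μM final. AMC release was read at ex 355/em 460 nm. IC50 was taken by visual matching of 50% inhibition.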
# Plasmodium falciparum [27] = test: Antimalarial activity against ring stage chloroquine-resistant Plasmodium falciparum INDO infected in human O positive erythrocytes after 48 hrs by SYBR green 1 fluorescence assay; type: functional, organism-based; method in brief: as §2
# Plasmodium falciparum [28] = test: Growth inhibition of chloroquine-sensitive Plasmodium falciparum 3D7 trophozoites at 10 uM treated for 24 hrs following washout incubated for 48 hrs in drug free medium by SYBR green 1-based fluorescence assay; type: functional, organism-based; method in brief: as §5
# Plasmodium falciparum [29] = test: Inhibition of RBC invasion of chloroquine-sensitive Plasmodium falciparum 3D7 schizonts at 10 uM treated for 8 hrs followed by washout measured after 48 hrs by Giemsa staining; type: functional, organism-based; method in brief: as §7
# Plasmodium falciparum [30] = test: Antimalarial activity against ring stage chloroquine-sensitive Plasmodium falciparum 3D7 infected in human O positive erythrocytes after 48 hrs by SYBR green 1 fluorescence assay; type: functional, organism-based; details: 3D7, 48 h
# Method in brief: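 P. falciparum 3D7 in O+ human erythrocytes in complete RPMI with Albumax at 37 °C under 5% O2/5% CO2. Culture was sorbitol-synchronized to rings and plated at 2% hematocrit, 1% parasitemia. Drug range was 0–100 μM with 0.4% final DMSO, in triplicate. After 48 h, SYBR Green I fluorescence was read (ex 497/em 520 nm). IC50 was taken by visual matching of 50% growth inhibition.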
structure (smiles),measurement,setting,value
COc1cc(OC)c(OC)cc1/C=C/C(=O)c1ccc(/C=C/c2cc(OC)c(OC(C)=O)c(OC)c2)cc1,Activity,Plasmodium falciparum [1],Active
same,Activity,Plasmodium falciparum [2],Active
same,Activity,Plasmodium falciparum [3],Active
same,IC50,Plasmodium falciparum [4],2200 nM
same,Activity,Plasmodium falciparum [5],Active
same,Activity,Plasmodium falciparum [6],Active
same,growth inhibition (GI),Plasmodium falciparum [7],Active
same,Activity,Plasmodium falciparum [8],Active
same,Activity,Plasmodium falciparum [9],Active
same,Ratio IC50,[10],0.9
same,Activity,Plasmodium falciparum [11],Active
same,growth inhibition (GI),Plasmodium falciparum [12],Active
same,Activity,Plasmodium falciparum [13],Active
same,growth inhibition (GI),Plasmodium falciparum [14],Active
same,Activity,Plasmodium falciparum [15],Active
same,selectivity ratio,[16],> 45.5
same,growth inhibition (GI),Plasmodium falciparum [17],inactive
same,selectivity ratio,[18],> 45.5
same,growth inhibition (GI),Plasmodium falciparum [19],inactive
same,Activity,Plasmodium falciparum [20],Active
same,Activity,Plasmodium falciparum [21],inactive
same,inhibition,Plasmodium falciparum [22],inactive
same,growth inhibition (GI),Plasmodium falciparum [23],Active
same,Ratio IC50,[24],1
same,growth inhibition (GI),Plasmodium falciparum [25],inactive
same,IC50,[26],25000 nM
same,IC50,Plasmodium falciparum [27],1980 nM
same,growth inhibition (GI),Plasmodium falciparum [28],Active
same,inhibition,Plasmodium falciparum [29],inactive
same,IC50,Plasmodium falciparum [30],2200 nM
